Here are results for two compounds from ChEMBL document CHEMBL4028902, “Azetidine and Piperidine Carbamates as Efficient, Covalent Inhibitors of Monoacylglycerol Lipase” (J Med Chem, 2017).

A value given as a limit tells only on which side of the number the result lay.

As a reminder, the IC50 is the concentration needed to halve the response being measured. By inhibition is commonly meant the relative decrease from the control value, in per cent.

The target in one series is T1, Monoglyceride lipase (Homo sapiens, UniProt Q99685).
T1 sequence (Q99685 whole entry): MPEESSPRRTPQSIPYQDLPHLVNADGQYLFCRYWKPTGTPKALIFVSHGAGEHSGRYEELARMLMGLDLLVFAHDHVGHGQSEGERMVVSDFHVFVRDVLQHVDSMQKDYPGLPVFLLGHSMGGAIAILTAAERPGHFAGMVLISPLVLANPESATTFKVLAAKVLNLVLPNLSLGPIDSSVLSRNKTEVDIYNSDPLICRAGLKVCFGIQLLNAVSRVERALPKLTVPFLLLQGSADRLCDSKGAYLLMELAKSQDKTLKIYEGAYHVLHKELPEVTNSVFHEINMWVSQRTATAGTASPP
Description: Inhibition of human recombinant MAGL using 7-HCA as substrate preincubated for 30 mins followed by substrate addition measured after 60 mins by fluorescence assay. The essentials: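 Reaction started with 7-HCA (5 μM final), run 60 min, fluorescence Ex/Em 340/465. Percent inhibition versus no-compound and full-inhibition controls; IC50 from four-parameter fit.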

The target in series [1] is T2, Monoacylglycerol lipase ABHD6 (Homo sapiens) (UniProt Q9BV23).
T2 sequence (whole entry): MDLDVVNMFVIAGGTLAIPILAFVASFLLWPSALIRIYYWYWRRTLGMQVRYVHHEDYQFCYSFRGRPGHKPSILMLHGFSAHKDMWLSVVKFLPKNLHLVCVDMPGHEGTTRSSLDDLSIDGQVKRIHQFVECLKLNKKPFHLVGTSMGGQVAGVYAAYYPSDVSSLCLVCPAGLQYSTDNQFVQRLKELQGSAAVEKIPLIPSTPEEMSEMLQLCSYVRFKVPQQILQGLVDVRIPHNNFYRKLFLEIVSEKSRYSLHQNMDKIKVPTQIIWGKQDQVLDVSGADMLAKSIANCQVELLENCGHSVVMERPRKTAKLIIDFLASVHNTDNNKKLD
Description: Inhibition of human ABHD6 at 1 to 10 uM relative to control.

Another series addresses T3, Cocaine esterase (Homo sapiens, UniProt O00748).
T3 sequence (O00748 whole entry): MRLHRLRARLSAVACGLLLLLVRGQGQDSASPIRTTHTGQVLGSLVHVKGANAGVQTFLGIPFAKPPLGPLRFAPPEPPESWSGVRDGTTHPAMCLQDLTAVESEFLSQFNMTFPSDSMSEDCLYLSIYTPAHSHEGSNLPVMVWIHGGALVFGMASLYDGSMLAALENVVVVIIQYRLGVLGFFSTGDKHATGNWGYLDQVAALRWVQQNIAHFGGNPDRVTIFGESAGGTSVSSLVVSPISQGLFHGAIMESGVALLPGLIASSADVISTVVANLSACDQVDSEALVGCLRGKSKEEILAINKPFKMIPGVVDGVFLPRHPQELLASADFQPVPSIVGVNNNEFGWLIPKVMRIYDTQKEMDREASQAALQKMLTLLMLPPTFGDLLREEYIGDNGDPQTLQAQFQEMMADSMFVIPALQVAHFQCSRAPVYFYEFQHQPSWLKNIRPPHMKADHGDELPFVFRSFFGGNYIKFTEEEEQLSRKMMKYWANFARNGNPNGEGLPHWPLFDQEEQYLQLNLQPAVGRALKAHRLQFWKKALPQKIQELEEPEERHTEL
Description: Inhibition of human CES2 at 1 to 10 uM relative to control.

For series [2], the target named is T4, Monoglyceride lipase (Homo sapiens) (UniProt Q99685).
T4 sequence (whole entry): T1 sequence (Q99685 whole entry)
The series can be described thus: Inhibition of human recombinant MAGL at 1 to 10 uM using 7-HCA as substrate preincubated for 30 mins followed by substrate addition measured after 60 mins by fluorescence assay relative to control.

Series [3] deals with T5, Fatty-acid amide hydrolase 1 (Homo sapiens) (UniProt O00519).
T5 sequence (whole entry): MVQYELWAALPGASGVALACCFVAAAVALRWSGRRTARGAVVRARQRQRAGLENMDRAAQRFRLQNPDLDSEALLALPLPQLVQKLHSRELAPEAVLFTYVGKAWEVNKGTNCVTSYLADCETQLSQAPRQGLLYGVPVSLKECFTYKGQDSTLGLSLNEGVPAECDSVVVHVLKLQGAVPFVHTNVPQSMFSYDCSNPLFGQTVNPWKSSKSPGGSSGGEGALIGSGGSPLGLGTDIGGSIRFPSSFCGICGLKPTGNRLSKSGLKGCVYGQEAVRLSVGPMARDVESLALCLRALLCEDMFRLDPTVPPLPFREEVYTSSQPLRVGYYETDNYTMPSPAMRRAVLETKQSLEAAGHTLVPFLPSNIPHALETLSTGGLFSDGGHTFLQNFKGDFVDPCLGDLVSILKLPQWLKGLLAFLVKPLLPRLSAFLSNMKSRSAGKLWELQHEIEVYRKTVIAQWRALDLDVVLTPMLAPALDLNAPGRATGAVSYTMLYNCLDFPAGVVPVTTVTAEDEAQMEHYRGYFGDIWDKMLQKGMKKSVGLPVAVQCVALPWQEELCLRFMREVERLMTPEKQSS
Description: Inhibition of human recombinant FAAH at 10 uM using arachidonoyl-AMC as substrate preincubated for 30 mins followed by substrate addition measured after 60 mins by fluorescence assay relative to control.

For series [4], the target named is T6, Platelet-activating factor acetylhydrolase (Homo sapiens) (UniProt Q13093).
T6 sequence (whole entry): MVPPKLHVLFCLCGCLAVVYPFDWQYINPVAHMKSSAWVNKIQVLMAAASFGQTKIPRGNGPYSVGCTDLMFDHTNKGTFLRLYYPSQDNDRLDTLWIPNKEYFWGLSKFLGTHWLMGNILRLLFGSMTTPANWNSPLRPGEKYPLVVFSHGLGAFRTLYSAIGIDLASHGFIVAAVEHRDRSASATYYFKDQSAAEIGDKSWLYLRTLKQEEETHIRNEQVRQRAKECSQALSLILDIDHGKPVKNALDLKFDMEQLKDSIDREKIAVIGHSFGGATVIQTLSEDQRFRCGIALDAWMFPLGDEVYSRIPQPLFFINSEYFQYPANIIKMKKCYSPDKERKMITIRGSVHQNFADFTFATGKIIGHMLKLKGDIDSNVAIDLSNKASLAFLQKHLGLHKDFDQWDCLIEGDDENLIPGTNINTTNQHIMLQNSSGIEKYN
The following applies: 10 uM.

The target in series [5] is T6, Platelet-activating factor acetylhydrolase (Homo sapiens). The series can be described thus: Inhibition of human PLA2G7 at 1 to 10 uM relative to control.
For the next series, the system named is Mus musculus. The series can be described thus: Time required for unbound brain concentration to reach above in vitro IC50 for recombinant human MAGL in C57Bl6 mouse at 10 mg/kg, sc. The method, boiled down:
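Subcutaneous dosing of C57Bl6 mice in DMSO/Cremophor/saline (5:5:90). Plasma (NaF/K2EDTA tubes) and cerebellum collected at 0.5–24 h, 3 mice per time point. Cerebellum diluted 1:4 (w/v) with water and homogenized; samples deproteinated with methanol/acetonitrile plus internal standard, then HPLC-MS/MS. LLOQ 1.0 ng/mL plasma, 0.5 ng/mL brain homogenate. PK parameters by noncompartmental analysis.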

For the compound `O=C(OC(C(F)(F)F)C(F)(F)F)N1CCC(c2ccn(-c3ccccc3)n2)CC1`, the IC50 on Monoglyceride lipase was found to be 2 nM. Moreover, the inhibition in series [1], in series [2], in series [3] and in series [4] was over 70% each time. On Cocaine esterase, the “inhibition (INH)” value was over 70%.
On to `O=C(OC(C(F)(F)F)C(F)(F)F)N1CC(c2ccn(-c3ccccc3)n2)C1`, for which, on Monoglyceride lipase, the IC50 was found to be 0.18 nM. In addition, the inhibition in series [1], in series [5], in series [2] and in series [3] was over 70% each time. For the same compound, on Cocaine esterase, the “inhibition (INH)” value is over 70%. The Time in the series on Mus musculus came out at 8 h.
